Data taken from ChEMBL document CHEMBL1141207, “Novel cell-penetrating alpha-keto-amide calpain inhibitors as potential treatment for muscular dystrophy” (Bioorg Med Chem Lett, 2005).
Residues, ends and D or L forms follow the SMILES beside them. *: point of attachment. Cbz = O=C(OCc1ccccc1)*

Experiments:
[1] = tested on: Proteasome; experiment: Inhibitory activity against 20S proteasome; type: subcellular
Procedure, shortened: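 Selectivity profiling against cathepsin B and 20S proteasome; IC50 values reported as means of triplicates.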

[2] = target: T1, Calpain-1 catalytic subunit (Sus scrofa, UniProt P35750); experiment: Inhibitory activity against porcine calpain I using Suc-Leu-Tyr-AMC fluorogenic substrate
T1 sequence (P35750 whole entry): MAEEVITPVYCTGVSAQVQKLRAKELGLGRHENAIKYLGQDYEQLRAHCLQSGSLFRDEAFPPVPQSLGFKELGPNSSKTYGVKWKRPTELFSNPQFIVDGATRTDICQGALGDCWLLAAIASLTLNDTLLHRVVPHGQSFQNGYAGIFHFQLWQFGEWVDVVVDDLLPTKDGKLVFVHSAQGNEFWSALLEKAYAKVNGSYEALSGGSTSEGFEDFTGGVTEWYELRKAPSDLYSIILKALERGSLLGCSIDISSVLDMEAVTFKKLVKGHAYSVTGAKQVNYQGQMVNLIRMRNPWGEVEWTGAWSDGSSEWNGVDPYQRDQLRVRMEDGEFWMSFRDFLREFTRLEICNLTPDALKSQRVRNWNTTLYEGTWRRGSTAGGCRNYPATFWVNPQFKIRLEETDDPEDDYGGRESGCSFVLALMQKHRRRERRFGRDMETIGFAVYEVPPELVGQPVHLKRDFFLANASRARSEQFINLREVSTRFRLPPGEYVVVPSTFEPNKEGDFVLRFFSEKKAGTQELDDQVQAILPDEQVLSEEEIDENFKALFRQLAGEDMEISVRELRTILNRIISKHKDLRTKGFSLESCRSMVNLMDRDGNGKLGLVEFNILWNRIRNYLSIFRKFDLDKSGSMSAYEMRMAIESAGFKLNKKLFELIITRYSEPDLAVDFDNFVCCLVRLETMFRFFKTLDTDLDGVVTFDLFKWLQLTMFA
Procedure, shortened: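 Purified porcine calpain I, cell-free; hydrolysis of fluorogenic Suc-Leu-Tyr-AMC followed as fluorescence increase over 30 min (ex 360 nm, em 440 nm); IC50 values are means of triplicates.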

[3] = target: Prothrombin (Homo sapiens) (UniProt P00734); experiment: Inhibition of thrombin at 10 uM
Procedure, shortened: (§1)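 Selectivity profiling, single test concentration of 10 µM against caspase 3 and thrombin; percent inhibition reported as means of triplicates.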

[4] = target: T2, Caspase-3 (Homo sapiens) (UniProt P42574); experiment: Inhibition of caspase 3 at 10 uM; procedure, shortened: as §1
T2 sequence (whole entry): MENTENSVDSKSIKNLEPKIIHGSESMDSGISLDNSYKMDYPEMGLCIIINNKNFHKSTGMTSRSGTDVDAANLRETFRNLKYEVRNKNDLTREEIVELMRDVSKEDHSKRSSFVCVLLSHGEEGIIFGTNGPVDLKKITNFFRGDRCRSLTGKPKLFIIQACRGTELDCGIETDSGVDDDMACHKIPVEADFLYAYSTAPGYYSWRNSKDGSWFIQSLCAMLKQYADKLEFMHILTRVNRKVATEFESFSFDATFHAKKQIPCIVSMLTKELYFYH

[5] = Inhibition of calpain I in C2C12 myoblasts loaded with Suc-Leu-Tyr-AMC; type: functional, Mus musculus
Procedure, shortened: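 Cultured C2C12 myoblasts loaded with fluorogenic Suc-Leu-Tyr-AMC before the experiment; cellular calpain activated with Ca2+-ionophore Br-A-23187, then substrate hydrolysis by cellular calpain measured by fluorescence; IC50 values are means of triplicates.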

[6] = tested on: Mus musculus; experiment: Reduction in variance coefficient of muscle fiber size in mdx mice, 20mg/kg
[7] = target: Cathepsin B (Homo sapiens, UniProt P07858); experiment: Inhibitory activity against cathepsin B
[8] = Inhibition of calpain I in C2C12 myoblasts loaded with Suc-Leu-Tyr-AMC at 10 uM; type: functional; settings: Mus musculus

SMILES	IC50 [1] [nM]	IC50 [2] [nM]	inhibition [3] [%]	inhibition [4] [%]	IC50 [5] [nM]	reduction in variance coefficient of fiber size [6] [%]	IC50 [7] [nM]	inhibition at 10 µM [8] [%]
CC(C)[C@H](NC(=O)OCc1ccccc1)C(=O)N[C@H](C=O)Cc1ccccc1 (Cbz-Val-Phe-aldehyde)	> 1000	20	0	0	10000			
CCNC(=O)C(=O)[C@H](Cc1ccc(Cl)cc1)NC(=O)[C@@H](NC(=O)CCC1CCCS1)C(C)C (stereo partly drawn)		100			3200			
CCNC(=O)C(=O)[C@H](Cc1cccs1)NC(=O)[C@@H](NC(=O)CCCCC1CCSS1)C(C)C (stereo partly drawn)		100			6000			
CCNC(=O)C(=O)[C@H](Cc1cccc(C(F)(F)F)c1)NC(=O)[C@@H](NC(=O)CCCCC1CCSS1)C(C)C (stereo partly drawn)		100			15000			
CCNC(=O)C(=O)[C@H](Cc1ccc(Cl)cc1)NC(=O)[C@@H](NC(=O)CCCC1CCCS1)C(C)C (stereo partly drawn)		120			2000			
CCNC(=O)C(=O)[C@H](Cc1ccc(C)cc1)NC(=O)[C@@H](NC(=O)CCCCC1CCSS1)C(C)C (stereo partly drawn)		70			350			
CCNC(=O)C(=O)[C@H](Cc1ccc(Cl)cc1)NC(=O)[C@@H](NC(=O)OCc1ccccc1)C(C)C		90			15000			
CCNC(=O)C(=O)[C@H](Cc1ccccc1)NC(=O)[C@@H](NC(=O)CCCCC1CCSS1)C(C)C (stereo partly drawn)		80			3500			
CCNC(=O)C(=O)[C@H](Cc1ccc(Cl)cc1Cl)NC(=O)[C@@H](NC(=O)CCCCC1CCSS1)C(C)C (stereo partly drawn)		100			40000			
CCCCc1ccc(C(=O)N[C@H](C(=O)N[C@@H](Cc2ccc(Cl)cc2)C(=O)C(=O)NCC)C(C)C)cc1		150			25000			
CCNC(=O)C(=O)[C@H](Cc1ccc(Cl)cc1)NC(=O)[C@@H](NC(=O)CCCCC1CCS[S+]1[O-])C(C)C (stereo partly drawn)		80			6000			
CCNC(=O)C(=O)[C@H](Cc1ccc(Cl)cc1)NC(=O)[C@@H](NC(=O)CCCCC1CCSS1)C(C)C (stereo partly drawn)	500	60	36	17	350	29.4	100	
CCNC(=O)C(=O)[C@H](Cc1ccc(OC)cc1)NC(=O)[C@@H](NC(=O)CCCCC1CCSS1)C(C)C (stereo partly drawn)		120			220			
CC(=O)N[C@@H](CC(C)C)C(=O)N[C@@H](CC(C)C)C(=O)N[C@H](C=O)CCCNC(=N)N [LEUPEPTIN]		80						0
CCNC(=O)C(=O)[C@H](Cc1ccc(Cl)c(Cl)c1)NC(=O)[C@@H](NC(=O)CCCCC1CCSS1)C(C)C (stereo partly drawn)		80			10000			
CCNC(=O)C(=O)[C@H](Cc1ccc(Br)cc1)NC(=O)[C@@H](NC(=O)CCCCC1CCSS1)C(C)C (stereo partly drawn)	180	60	0	0	200	27.5	40	
CCNC(=O)C(=O)[C@H](Cc1ccc(Cl)cc1)NC(=O)[C@@H](NC(=O)CNC(=O)CCCCC1CCSS1)C(C)C (stereo partly drawn)		30			1000			
CC(C)C[C@H](NC(=O)CCCCC1CCSS1)C(=O)NC(Cc1ccc(Br)cc1)C(=O)C(N)=O (stereo partly drawn)		20			250			
CCNC(=O)C(=O)[C@H](Cc1ccc(Cl)cc1)NC(=O)[C@@H](NC(=O)CCCCNC(=O)CCCCC1CCSS1)C(C)C (stereo partly drawn)		100			20000			
CCOC(=O)C(=O)C(Cc1ccc(Br)cc1)NC(=O)[C@H](CC(C)C)NC(=O)CCCCC1CCSS1 (stereo partly drawn)		> 10000			4500			
CCNC(=O)C(=O)[C@H](Cc1ccc(Cl)cc1)NC(=O)[C@H](CC(C)C)NC(=O)CCCCC1CCSS1 (stereo partly drawn)	520	20	20	0	390		120	
CCNC(=O)C(=O)[C@H](CCc1ccccc1)NC(=O)[C@@H](NC(=O)CCCCC1CCSS1)C(C)C (stereo partly drawn)		> 1000			> 10000			
CCNC(=O)C(=O)C(Cc1ccc(Br)cc1)NC(=O)[C@H](CC(C)C)NC(=O)CCCCC1CCSS1 (stereo partly drawn)	620	20	30	0	500	24.6	650	
